Sampled rows, rich in hits. Any-hit rate of the full collection: about 1.7%.
Scp1 inh: Scp-1 phosphatase inhibitors, primary screen, biochemical, colorimetric, uHTS | Recombinant Scp1, phosphopeptide, malachite green phosphate absorbance | inhibition, % at 20 µM | 340,000 tested, 0.88% active | AID 493091, 2011;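 active = inhibition above about 50% at 20 µM, limit read from the data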;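 note: plate controls were DMSO wells with enzyme for no effect and wells lacking enzyme for full effect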
Target sequence (Q9GZU7 76-261 limits assumed): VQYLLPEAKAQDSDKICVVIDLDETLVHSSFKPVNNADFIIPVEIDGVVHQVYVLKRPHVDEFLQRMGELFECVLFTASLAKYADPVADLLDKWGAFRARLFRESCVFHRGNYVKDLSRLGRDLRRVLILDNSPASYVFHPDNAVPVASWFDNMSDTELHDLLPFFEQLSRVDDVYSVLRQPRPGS
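Material – SCP-1 phosphatase catalytic domain, residues 76-261 · Buffer or medium – Acidic Tris acetate buffer with magnesium and detergent · Also added – Phospho 17-mer peptide substrate · Compound – single 20 µM dose, 1% DMSO · Times – 45 min room-temperature reaction, 5 min colour, 30 min stabiliser · Technique – Phosphate-binding colour reagent, absorbance read at 630 nm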
LMPTP inh: LMPTP phosphatase inhibitors, primary screen, biochemical, fluorescence intensity, uHTS | inhibition, % at 20 µM | 360,000 tested, 0.22% active | recombinant LMPTP-A, OMFP fluorogenic substrate | AID 651560, 2012 | Low molecular weight phosphotyrosine protein phosphatase (Homo sapiens), P24666;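 active = compounds that cut the enzyme signal by at least half of the control window in the single-dose screen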;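 note: plate controls were DMSO wells with enzyme plus substrate for no effect and substrate without enzyme for full effect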
Target sequence (P24666 whole entry, looked up): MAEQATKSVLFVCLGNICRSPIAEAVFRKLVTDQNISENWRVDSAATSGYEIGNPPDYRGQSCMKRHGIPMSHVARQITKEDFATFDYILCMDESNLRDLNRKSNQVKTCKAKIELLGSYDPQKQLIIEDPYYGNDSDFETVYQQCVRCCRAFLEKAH
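Assay system: LMPTP-A enzyme. Input: 0.625 nM LMPTP-A final. Probe or stimulus: 400 µM OMFP. Compound dosing: single 20 µM dose. Schedule: 50 min dark incubation at room temperature. Detection: fluorescence intensity of OMFP turnover product. Read-out: percent inhibition versus substrate-only and uninhibited controls. Benchmarks: no-enzyme low control, uninhibited high control.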
STEP inh: STEP phosphatase inhibitors, primary screen, biochemical, fluorescence intensity, uHTS | recombinant STEP, OMFP fluorogenic substrate | Tyrosine-protein phosphatase non-receptor type 5 (Homo sapiens), P54829 | inhibition, % at 20 µM | 360,000 tested, 0.25% active;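 active = inhibition at 20 µM, scaled per plate between control wells, above about 37%, limit read from the data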;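 note: 0% = DMSO with enzyme and substrate and 100% = substrate only without enzyme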
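Measure: Control-normalized % inhibition with plate pattern correction | Test system: STEP phosphatase, cell-free reaction | Medium: pH 6.0 Bis-Tris with DTT and Tween 20 | Technique: Fluorescence, 480/540 nm | Times: Reaction 20 min, ambient temperature | Doses: Single compound dose of 20 µM, 1% DMSO final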
SUMO1-SIM PPI: modulators of SUMO1 protein-protein interactions, primary screen, biochemical, uHTS | Small ubiquitin-related modifier 1 (Homo sapiens), P63165 | SUMO1 binding to a labelled peptide, TR-FRET, 1 h | inhibition, % at 20 µM | 360,000 tested, 0.33% active | AID 602429, 2012; in the data active = inhibition above about 37%
Target sequence (P63165 whole entry, looked up): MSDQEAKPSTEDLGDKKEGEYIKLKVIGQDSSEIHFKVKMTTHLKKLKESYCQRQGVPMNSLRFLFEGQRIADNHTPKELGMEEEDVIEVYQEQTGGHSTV
Pemphigus Ab inh: inhibitors of pemphigus antibody binding to DSG3, primary screen, biochemical, bead-based, flow cytometry, scFv-GFP; DSG3-coupled beads, scFv-anti-DSG3-GFP binding; active compounds read low; binding (percent of control), % at 10 µM; 310,000 tested, 0.48% active;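 active = binding more than 3 SD below its plate's average and above zero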;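 note: hits lower antibody fragment binding to DSG3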
* hit, by the source's call; · = no result given.

SMILES	Scp1 inh	LMPTP inh	STEP inh	SUMO1-SIM PPI	Pemphigus Ab inh
C[n+]1c(-c2ccccc2)cc2c(=Cc3ccccc3)c3ccccc3n21	24.5	22.6	7.5	-50.3	·
Cc1nnc(NC(=O)CSc2cn(Cc3ccccc3)c3ccccc23)s1	-1.2	0.8	1.1	-2.9	-19.6*
CC(CCc1ccco1)NC(=O)c1cccc2c1C(=O)N(C1CCCCC1)C2 (stereo not given)	-8.0	1.3	3.5	1.7	107.8
COCCCNC(=O)c1c(N)n(/N=C/c2cccnc2)c2nc3ccccc3nc12	-2.9	2.6	3.0	16.7	·
Cc1cc(-c2ccccc2)nc(Nc2nc3c(C)cccc3c(=O)[nH]2)n1	-8.4	7.2	-0.2	52.6*	102.0
COCc1cc(C)nc(SCC(=O)Nc2cccc3cccnc23)c1C#N	-2.8	37.5	6.0	-3.5	23.3*
C=CCOC(=O)c1[nH]c2c(c1C)C(=O)CC(c1ccco1)C2 (stereo not given)	60.0*	·	·	·	·
NC(=O)Cc1ccc(C(=O)c2ccc(F)cc2)s1	-8.4	-1.0	-3.0	-8.2	74.6*
CCc1nnc(NC(=O)CSc2ncnc3c2oc2ccccc23)s1	-6.5	1.3	-0.4	65.5*	-17.4*
Nc1ccc(C(=O)Nc2ccc(Nc3ccncc3)cc2)cc1	-14.2	7.5	-0.2	39.8	95.0
CN(C)S(=O)(=O)c1ccc(C(=O)NCc2nnc(SCC(=O)Nc3ccc(F)cc3)n2-c2ccc(F)cc2)cc1	-7.1	-1.0	-2.9	-0.4	88.2
COCCCNC(=O)c1c(N)n(/N=C/c2cccs2)c2nc3ccccc3nc12	-1.8	2.8	2.6	-4.4	79.0*
O=C(COC(=O)/C=C/c1ccc(OC(F)F)cc1)NC1CCCCCCC1	-11.4	-1.2	-0.2	1.8	92.6
Clc1ccc(-c2ccc(C=Nc3ccc(N4CCOCC4)cc3)o2)cc1	-15.5	1.9	0.9	-15.7	99.0
COc1cc2c(cc1NC(=O)Nc1ccc(C)cc1)oc1ccccc12	-4.9	3.4	-0.5	1.0	102.5
COc1ccc(CC(=O)OCc2cc3ccccc3[nH]c2=O)cc1	2.6	-1.0	-1.9	0.8	104.2
Cc1[nH]n(-c2ccccc2)c(=S)c1C=Nc1cccc([N+](=O)[O-])c1	87.0*	-0.8	1.0	-8.7	80.4
Cc1ccc(S(=O)(=O)N2[C@@H](c3ccc(C(C)(C)C)cc3)C(C(=O)O)=CC[C@H]2c2ccc(Cl)c(Cl)c2)cc1	-13.8	2.1	-0.9	42.9*	101.3
Nc1nnc(SCCCC(=O)c2ccc(Br)cc2)s1	4.6	-0.3	0.1	43.0*	84.6
Nc1ccn([C@@H]2O[C@H](CNCC3=CCOc4ccc(O)cc43)[C@@H](O)[C@H]2O)c(=O)n1	·	0.1	-2.5	-6.8	97.6
CCCCNc1nc2ccccc2n1CC(=O)Nc1c(C)cccc1CC	6.6	7.2	0.1	2.5	107.5
COc1cc(/C=C2\SC(=S)N(NS(=O)(=O)c3ccc(C)cc3)C2=O)ccc1O	-14.0	0.5	-0.5	-22.3	87.3
CCN(CC)c1ccc(C(=O)OCc2cc(=O)oc3cc(O)ccc23)cc1	-3.6	-1.1	-0.2	4.4	85.6*
Cc1cc(N)c2cc(NC(=O)/C=C/c3ccccc3Cl)ccc2n1	-5.4	19.8	5.8	88.7*	112.2
CC(C)(C)NCC(O)c1cc(O)cc(O)c1 (stereo not given)	-9.0	1.3	-2.9	-1.2	45.0*
SMILES	Scp1 inh	LMPTP inh	STEP inh	SUMO1-SIM PPI	Pemphigus Ab inh
O=C(NCCCn1ccnc1)c1ccc(N2CCCCC2)c([N+](=O)[O-])c1	-10.6	-0.4	-1.2	-31.1	·
COCCn1c(=NC(=O)CCS(=O)(=O)c2ccccc2)sc2cc(C(=O)OC)ccc21	-5.0	-0.2	0.9	-81.6	-9.8*
COc1ccc(C(=O)CSc2nc(=O)n3ccc(C)cc3n2)cc1	·	5.4	1.2	0.8	56.6*
CCn1cc(C(=O)O)c(=O)c2cc(F)c(N3CCN(C(=S)NC(=O)c4cccc(F)c4)CC3)cc21	-25.3	65.8*	-2.5	4.2	90.1
CC(=O)NC(Cc1c[nH]c2ccccc12)C(=O)NCc1ccco1 (stereo not given)	-0.8	-1.1	0.9	5.8	102.5
COc1ccc(C(=O)Nc2cc(C)c3c(=O)oc4ccccc4c3n2)cc1	-3.4	-0.2	0.7	-23.4	-3.5*
COC(=O)c1ccc(NC(=S)NC2CCc3ccccc32)cc1 (stereo not given)	2.7	0.5	1.4	2.0	108.1
CCN(C(=O)c1ccc2c(=O)n3c(nc2c1)CCCCC3)c1ccc(F)cc1	-5.2	-2.4	1.4	-1.9	·
COc1ccc(NC(=O)c2ccc3c(c2)C(=O)N(Cc2ccncc2)C3=O)cc1S(N)(=O)=O	2.6	1.5	0.8	8.5	69.4*
O=C(NC(=S)NCCC1=CCCCC1)c1ccccc1Br	66.6*	3.5	-3.2	4.0	106.2
COc1ccc(/C=N/NC(=O)c2cccnc2)cc1CN1CCCc2ccccc21	-0.3	2.2	0.0	-3.4	125.7
Cc1nc2nc(-c3ccco3)[nH]n2c(=O)c1C	-2.2	1.3	-4.6	1.5	65.4*
COc1cccc(C(=O)NN2CC(O)=C(c3nc4ccccc4s3)C2=N)c1	9.2	6.0	2.9	-1.5	100.8
Cc1ccc(CN2CCN(/N=C/C(Br)=C\c3ccccc3)CC2)cc1	2.7	-0.7	0.7	-4.4	82.8*
Cc1cc(OCC(O)CN)ccc1Cl (stereo not given)	-3.5	1.1	0.5	-2.2	102.3
CN(C)c1ccc(C=c2c3ccccc3n3c2c2ccccc2[n+]3C)cc1	-7.6	77.6*	37.0	118.9*	·
O=C(O)CCCN1C(=O)/C(=C\c2ccc(-c3nc4ccccc4s3)o2)SC1=S	75.1*	21.5	64.6*	55.9*	73.5*
CC(C)C(NC(=O)c1ccc(F)cc1)C(=O)NC1(C)CCS(=O)(=O)C1 (stereo not given)	-12.0	-0.5	1.7	-0.2	·
COc1cccc(N2CCN(c3ccc4nnc(CCC(=O)Nc5ncccc5C)n4n3)CC2)c1	-1.7	1.1	-1.0	5.0	·
O=C(NCCCN1CCCC1=O)Nc1ccccc1Cl	-10.5	-0.4	1.3	-5.3	·
O=C(c1ccccc1)N1CCN(c2ccc([N+](=O)[O-])cc2-n2cccc2)CC1	-7.0	4.4	5.5	-25.1	·
COc1ccc(NC(=O)CN(c2ccc(OC)cc2)S(=O)(=O)c2c(C)nn(C)c2C)cc1	4.0	0.7	-1.1	2.4	-9.2*

Screens: PubChem, several laboratories
